High-throughput results as filed in PubChem BioAssay.
A selection: hits, their analogues and other compounds. The true share with any hit is near 2.1%.
hiPSC survival – increases survival of single human iPS cells; hiPSC single-cell survival, ATPlite luminescence; 100% = ROCK inhibitor wells, 0% = DMSO; survival enhancement, % at 20 µM; 0.044% of 360,000 active; AID 602274; in the data active = survival enhancement above about 18%;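 also: cells exposed to compounds for 16 hours before the ATP read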
MIN6 prolif – inducers of beta-cell replication in MIN6 cells; MIN6 cells proliferation, ATPlite luminescence, 48 h; cells starved in 0.2% serum; 100% = growth in 10% serum; proliferation, % at 10 µM; 0.29% of 330,000 active;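 active = compounds whose signal lies at least 3.5 SD above the mean of all wells on their plate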;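 also: 0% = DMSO-treated cells in low-serum medium and 100% = 10% serum control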
UCH37 DUB inh – human UCH37 deubiquitinating enzyme inhibition | Q9Y5K5 | purified proteasome/UCH37, Ub-AMC cleavage fluorescence | inhibition, % (test concentration not listed) | 0.33% of 330,000 active | AID 588478;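 active = mean inhibition over replicate wells above about 20%, limit read from the data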;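 also: 0% = compound-free wells with enzyme and 100% = wells lacking proteasome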
Target sequence (Q9Y5K5 whole entry, looked up): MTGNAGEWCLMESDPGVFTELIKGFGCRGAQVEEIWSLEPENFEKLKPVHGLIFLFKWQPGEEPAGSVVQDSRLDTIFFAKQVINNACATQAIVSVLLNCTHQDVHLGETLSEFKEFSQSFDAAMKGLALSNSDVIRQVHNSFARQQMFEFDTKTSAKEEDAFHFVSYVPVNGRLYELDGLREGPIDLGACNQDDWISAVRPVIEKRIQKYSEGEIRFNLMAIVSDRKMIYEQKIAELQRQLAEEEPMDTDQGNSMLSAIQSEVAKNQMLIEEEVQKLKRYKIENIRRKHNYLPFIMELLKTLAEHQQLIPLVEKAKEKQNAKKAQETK
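System: Proteasome-associated human UCH37 deubiquitinase; Input: 0.15 nM proteasome in added enzyme buffer; Also added: Ub-AMC substrate from 1 µM stock; Incubation: 30 min compound-proteasome preincubation then 25 min substrate reaction, room temperature; Detection: fluorescence, ex 355 nm, em 460 nm; Read-out: % inhibition of Ub-AMC cleavage fluorescence; Benchmarks: no-proteasome and no-compound wells.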
CRFR2-BP ag – agonists of human CRF-binding protein/CRF-R2 receptor complex; HEK293 CRF-R2/CRF-BP, calcium dye fluorescence (FLIPR); percent of saturating CRF peptide response; activation, % at 13.2 µM; 0.46% of 350,000 active;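 active = activation of at least 50%, plus an integration ratio under a set limit after plate pattern correction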;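 also: plate controls were neutral control wells without compound for no effect and CRF at EC100 for full effect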
H9c2 protect – myocardial damage modulation in H9c2 cells. 0.63% of 360,000 active. protection from H2O2 cell death, % at 20 µM. H9c2 cardiomyocytes, H2O2 injury protection, ATPLite, 2 h. AID 588492;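 active = compounds giving at least 50% protection of heart cells from peroxide-induced death in the single-dose screen, raw or plate-pattern-corrected value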;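 also: 0% = DMSO wells with peroxide and 100% = DMSO wells without peroxide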
CRFR2-BP antag – CRF-BP/CRF-R2 complex antagonism; 0.59% of 350,000 active; AID 588475; HEK293 CRF-R2/CRF-BP, CRF-induced calcium fluorescence; inhibition, % at 11.8 µM;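 active = inhibition of the ligand-induced calcium signal above about 50% at the single tested concentration, limit read from the data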
Starred values were filed as active, the others as inactive; / = no result shown.

SMILES	hiPSC survival	MIN6 prolif	UCH37 DUB inh	CRFR2-BP ag	H9c2 protect	CRFR2-BP antag
N#CC1=C(N)OC2=C(C(=O)CC(c3ccccc3)C2)C1c1ccc2c(c1)OCO2 (stereo not drawn)	0	-3	5	-2	1	59*
Cc1cc(C)c2nc(NC(=O)c3ccc4c(=O)n5c(nc4c3)CCCCC5)sc2c1	0	-4	-6	-1	0	59*
COc1cc(C=NNc2nc3ccccc3o2)cc(OC)c1OC	/	/	0	/	/	/
CCN(CC)c1ccc2cc(-c3nc(-c4ccc(OC)cc4)cs3)c(=O)oc2c1	/	0	2	338*	/	-404
COc1ccc(-c2cc3nc(C4CCN(C(=O)OC(C)(C)C)CC4)c(C(=O)O)cn3n2)cc1	-1	4	-44	-3	8	52*
O=C(NN=Cc1ccoc1)c1cc(O)cc(O)c1	/	/	3	/	/	/
COC(=O)c1ccc(C=NNC(=S)NC(C)C)cc1	/	/	-1	/	/	/
COc1cccc(CNC(=O)CN(c2ccc(C(C)C)cc2)S(=O)(=O)c2c(C)noc2C)c1	0	-3	3	2	3	110*
CC(=O)OC[C@H]1O[C@H](CC=NOC[C@@H](O)[C@H]2O[C@@H]3OC(C)(C)O[C@@H]3[C@H]2O)C=C[C@@H]1OC(C)=O	/	/	1	/	/	/
CC1CCN(Cc2c(C(=O)N/N=C/c3cc(Br)ccc3O)nnn2-c2nonc2N)CC1	0	-4	/	2	64*	17
CC(=O)c1cc(F)c(N2CCN(C(=O)C(C)(C)C)CC2)cc1C	2	-2	2	-5	-2	74*
Cc1ccsc1C=NNC(=O)CC(=O)NCc1ccccc1	/	/	5	/	/	/
CC(=NNC(=O)CCC(=O)Nc1ccc(C)c(C)c1)C1CC1	/	/	1	/	/	/
CCN(CC)c1ccc2cc(-c3nc4ccccc4[nH]3)c(=O)oc2c1	-2	-6	2	227*	-22	-190
CCC(=O)Nc1cccc(-n2nnnc2SCC(=O)N2CCCCC2)c1	2	-1	8	89*	-11	-164
O=C(CCc1c[nH]c2ccccc12)N1CCN(S(=O)(=O)c2ccc(F)cc2)CC1	0	-1	1	0	-2	4
COc1ccc(C(=O)N/N=C/c2sc3ccccc3c2O)cc1	-1	/	/	50*	23	-73
Cc1ccc([N+](=O)[O-])cc1N=Nc1c(-c2ccc([N+](=O)[O-])cc2)[nH]n(C(N)=S)c1=O	0	/	12	51*	-23	112*
Nc1c(Cl)ncnc1NN=Cc1cccc(O)c1	/	/	18	/	/	/
C=CCOc1c(Br)cc(C=NNC(N)=O)cc1OC	/	/	-3	/	/	/
Cc1nc(-n2nnc3ccccc32)c2c3c(sc2n1)CCCC3	-1	0	-24	0	-2	23
COc1ccc(S(=O)(=O)Nc2c(C)n(C)n(-c3ccccc3)c2=O)cc1C(=O)O	-1	-1	1	2	2	51*
Cc1ccc(C(=O)c2cc([N+](=O)[O-])ccc2N2CCCCC2)c(C)c1	-1	0	8	133*	-15	-130
c1ccc2c(c1)nc(Nc1ccc3c(c1)OCO3)c1nnnn12	-3	2	-15	1	56*	-12
CCOC(=O)C1=C(c2ccccc2)N=c2sc(=Cc3cccc(O)c3)c(=O)n2C1c1cccs1 (stereo not drawn)	/	/	0	/	/	/
SMILES	hiPSC survival	MIN6 prolif	UCH37 DUB inh	CRFR2-BP ag	H9c2 protect	CRFR2-BP antag
Cc1cccc(C=NNC(=O)c2ccccc2OCc2cccc(Br)c2)n1	/	/	6	/	/	/
Cc1ccc2nc(N3C(=O)C(O)=C(C(=O)c4ccc(C)o4)C3c3cccc(O)c3)sc2c1 (stereo not drawn)	-1	-5	3	11	-4	96*
Cc1ccc(/C(O)=C/c2nc3ccccc3oc2=O)cc1	-1	-1	3	60*	-15	-60
COc1cccc(NC(=O)c2ccc(NC(C)=O)cc2)c1	-3	1	26*	0	3	-5
CC1CN(S(=O)(=O)c2ccc(C(=O)Nc3nnc(-c4ccc5c(c4)CCCC5)o3)cc2)CC(C)O1 (stereo not drawn)	0	-5	-148	10	62*	-15
Cc1ccc([C@H]2C(C(=O)O)=CC[C@@H](c3ccc(Cl)cc3)N2S(=O)(=O)c2ccc(C)cc2)cc1	0	-5	5	6	-7	66*
COc1cc(C=NNc2ccc(Cl)nn2)cc(OC)c1O	/	/	9	/	/	/
COC(CNc1ncnc2c1cnn2C)OC	0	-4	0	1	10	53*
CCn1cc(C(=O)Nc2cccc(NC(C)=O)c2)c2cc(OC)c(OC)cc2c1=O	3	-1	3	1	55*	-42
Cc1ccc(C)n1Cc1ccc(C(=O)O)cc1	-2	3	30*	-1	1	-25
CC(C)c1nnc2c(N(C)S(=O)(=O)c3ccccc3)nc3ccccc3n12	1	2	0	-1	7	0
Cn1c(=O)n(Cc2ccccc2F)c2ccccc21	0	-1	6	-1	1	-16
Cc1nc(-c2ccncc2)nc(NCCNc2ccc(C(F)(F)F)cn2)c1Cl	0	-3	2	3	-7	118*
CCOc1cc(C=NO)ccc1OCC(=O)Nc1cccc(C)c1	/	/	0	/	/	/
Oc1c(Br)cc(Br)cc1C=Nc1ccc2c(c1)OCO2	1	-5	5	1	41	18
O=C(NN=Cc1ccsc1)c1cc(-c2ccncc2)nc2ccccc12	/	/	2	/	/	/
Cn1c(-c2c(N)n(CCCc3ccccc3)c3nc4ccccc4nc23)nc2ccccc21	4	/	-49	10	9	-30
Cc1cc(=O)oc2c1ccc1oc(/C(=N/O)c3ccccc3)c(C)c12	3	-6	/	-1	-2	118*
NC(=O)NN=Cc1c(O)ccc2oc3c(c12)CCCC3	/	/	3	/	/	/
O=C(Cc1cccc([N+](=O)[O-])c1)Nc1ccc(C(=O)N2CCOCC2)cc1	3	-1	29*	1	4	-1
Br/C(C=NNc1nc(N2CCOCC2)nc(N2CCOCC2)n1)=C/c1ccccc1	/	/	7	/	/	/
COC(=O)C(C)n1cnc2c(cnn2-c2ccc(Cl)cc2)c1=O (stereo not drawn)	3	-2	30*	-3	-7	1
O=C(Nc1ccccc1)Nc1cc(OCC(F)(F)F)cc(OCC(F)(F)F)c1	1	/	5	23	-11	55*
O=[N+]([O-])c1cccc(N/N=C/c2cc([N+](=O)[O-])ccc2O)c1	-3	0	/	1	-16	3
CCOC(=O)c1cnc(SC)nc1Oc1cccc(NC(=O)c2ccc(C)cc2)c1	-2	-2	4	5	-3	0
O=C(NN=Cc1cn(-c2cccs2)nc1-c1ccccc1)c1ccc(O)cc1	/	/	-4	/	/	/
Cc1nn2c(-c3cccc(NC(=O)c4ccco4)c3)nnc2c2ccccc12	0	-1	-2	-1	80*	0
CC(O)C(=O)NN=Cc1cccc(Cl)c1Cl (stereo not drawn)	/	/	4	/	/	/
